Type in all cases: functional
For one test, the system named is Streptococcus. In words: Antimicrobial activity against Streptococcus at 25 ug by paper-disk method. To be noted: read-out: IZ. The method, boiled down: (§1)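 Paper-disk diffusion assay with 25 µg of compound per disk; activity read as diameter of the growth-inhibition zone in mm. The Streptococcus strain is given only as Streptococcus sp.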
For a further test, the system named is Escherichia coli. In words: Antimicrobial activity against Escherichia coli at 25 ug by paper-disk method. The settings on record: read-out: IZ. The procedure, abridged:
as §1

Another test relates to Bacillus subtilis. In words: Antimicrobial activity against Bacillus subtilis at 25 ug by paper-disk method. The settings on record: read-out: IZ. The method, boiled down:
as §1

A further test relates to Staphylococcus aureus. In words: Antimicrobial activity against Staphylococcus aureus at 25 ug by paper-disk method. To be noted: read-out: IZ. The procedure, abridged: as §1
A further test has as its system Candida albicans. In words: Antimicrobial activity against Candida albicans at 25 ug by paper-disk method. To be noted: read-out: IZ. The method, boiled down:
as §1

For another test, the system named is K562. In words: Cytotoxicity against human K562 cells by MTT method. To be noted: read-out: LC50 (the source's name). The procedure, abridged: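 Human leukemia K562 cell line, MTT read-out; value expressed as LC50 in µg/mL.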

Our source for the zone of inhibition and CC50 values is ChEMBL document CHEMBL1151181, “New sesterterpenes from the Antarctic sponge Suberites sp” (2004).

Turning to `CC(=O)O[C@@H]1C=C(C)C(=O)C[C@H]1[C@@]1(O)CC[C@@H]2[C@@](C)(C[C@@H](OC(C)=O)[C@H]3C(C)(C)CCC[C@]23C)C1`, the zone of inhibition at 25 µg/disc with Streptococcus, with Escherichia coli, with Bacillus subtilis, with Staphylococcus aureus and with Candida albicans was less than 3 mm throughout.

`CC(=O)O[C@@H]1C[C@@]2(C)CC([C@@H]3CC(=O)C(C)=C[C@H]3O)=CC[C@H]2[C@@]2(C)CCCC(C)(C)[C@H]12` [SUBERITENONE C]: the zone of inhibition at 25 µg/disc in the test with Streptococcus, in the test on Escherichia coli, in the test with Bacillus subtilis, in the test with Staphylococcus aureus and in the test on Candida albicans was less than 3 mm each time. In addition, in the test with K562, the CC50 was more than 100 µg/mL.

Turning to `CC(=O)O[C@@H]1C[C@@]2(C)CC(c3ccc(C)c(O)c3)=CC[C@H]2[C@@]2(C)CCCC(C)(C)[C@H]12` [SUBERIPHENOL], the zone of inhibition at 25 µg/disc in the test on Streptococcus, in the test with Escherichia coli, in the test with Bacillus subtilis, with Staphylococcus aureus and with Candida albicans was less than 3 mm each time. Moreover, in the test with K562, the CC50 is more than 100 µg/mL.
